Bioassay records (PubChem)
Not all results are given here.
PGC1a acetyl up = compounds raising PGC1a acetylation signal, primary screen, PGC1a modulator project, cell-based, U2OS, AlphaScreen, signal-increasing mode | actives 0.21% (n = 350,000) | overnight | activation, % at 15.6 µM | AID 651723, 2012;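 active = every replicate reaching activation of at least 50%, whatever the mean replicate activation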;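 also: hits raise the AlphaScreen acetylation signal above neutral controls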
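Test system: U2OS cells expressing flag-PGC1a plus GCN5; Amount: 7000 U2OS cells per well; Compound: single test concentration per compound; Incubation: compound overnight at 37 °C, each detection step 1 h RT; Signal: AlphaScreen lysate read.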
* marks the source's active call; other numbers are inactive results.

SMILES | PGC1a acetyl up
CC/C(=C(\c1ccccc1)c1ccc(OCCN(C)C)cc1)c1ccccc1 | 124*
C=CCNC(=S)N1CCN(CCN=CC2=C(O)CC(c3ccco3)CC2=O)CC1 (centres undefined) | -40
C[C@@H]1CN([C@@H](C)CO)C(=O)c2cc(C#CC3CCCC3)cnc2O[C@H]1CN(C)C(=O)Nc1ccccc1 | -45
Cc1ccc(CC2(C)C(=O)Nc3c(Cl)ccc(Cl)c32)cc1 (centres undefined) | 159*
CCOc1ccccc1OCCn1nnc2ccccc21 | 53*
CCOC(=O)c1c(CN2CCN(CC#N)CC2)n(C)c2cc(Br)c(OC)cc12 | 69*
Cc1ccc(N)cc1S(=O)(=O)N(C)C | -46
CN1CCN(CCP(=O)(c2ccccc2)c2ccccc2)CC1 | -41
CCOC(=O)C1CCN(C2=NC(=O)/C(=C/c3ccc(O)cc3)S2)CC1 | -41
O=C(CN1CCC(N2CCCCC2)CC1)N1CCCc2ccccc21 | 82*
N#C/C(=C\C=C\c1ccccc1[N+](=O)[O-])C(=O)NCc1ccccc1 | 128*
COCCNC(=O)/C(C#N)=C/C=C/c1ccccc1[N+](=O)[O-] | 104*
CCS(=O)(=O)N[C@H]1C=C[C@H](CC(=O)N2CCCCC2)O[C@H]1CO | -43
CSc1nc(SC)c2c3c(oc2n1)COC(C)(C)C3 | 58*
CC(/C=C1\SC(=O)N(CCCC(=O)O)C1=O)=C\c1ccccc1 | -43
C[C@@H]1CN([C@@H](C)CO)S(=O)(=O)c2ccc(-c3ccc(C#N)cc3)cc2O[C@H]1CN(C)C(=O)CN(C)C | -41
O=S(=O)(NCCSc1ccc(Cl)cc1)c1ccc(F)cc1 | -40
CCCCCCC1CC(=O)NC(=S)N1 (centres undefined) | -63
O=C(O)C1CCCN1S(=O)(=O)c1cc(Cl)ccc1Cl (centres undefined) | -42
C=C1CCN(c2ccc(C(=O)NCc3ccccc3)cc2[N+](=O)[O-])CC1 | -44
COC(=O)C1=NN(C(=O)c2ccccc2)C(O)(c2ccc([N+](=O)[O-])cc2)C1 (centres undefined) | 115*
C#CCN(C[C@@H]1[C@@H](OC(=O)NCc2ccccc2F)[C@@H](OC(=O)NCc2ccccc2F)Cn2c(=O)ccc(=O)n21)S(=O)(=O)c1ccc(C)cc1 | -60
COc1ccc(CCNC(=O)COc2ccc(S(=O)(=O)N3CCCC3)cc2)cc1 | -48
CCOc1ccc2c(c1)C(C)=CC(C)(C)N2S(=O)(=O)c1ccc(C)cc1 | 64*
COCC#Cc1cnc2c(c1)C(=O)N([C@H](C)CO)C[C@@H](C)[C@@H](CN(C)C(=O)c1cccnc1)O2 | -44
SMILES | PGC1a acetyl up
O=C(COc1cccnc1[N+](=O)[O-])NCCc1ccc(Cl)cc1 | -49
CN(C)CCCN(C(=O)c1cc2cc([N+](=O)[O-])ccc2s1)c1nc2cc3c(cc2s1)OCCO3 | -54
C[C@@H]1CN([C@H](C)CO)C(=O)c2cc(C3=CCCCC3)cnc2O[C@@H]1CN(C)Cc1ccccc1 | -44
Cc1ccc(CC(=O)N2CCN(c3ccc([N+](=O)[O-])cc3)CC2)cc1 | 113*
COc1cc(NS(=O)(=O)c2ccc(N)cc2)nc(OC)n1 | -57
COc1ccc2c(c1)CCc1c(C(=O)NCCCn3ccnc3)noc1-2 | -41
O=C(N/N=C\c1cccc([N+](=O)[O-])c1O)C1COc2ccccc2O1 (centres undefined) | 75*
CC1=C(C(N)=O)C(c2ccccc2)n2nc(-c3ccncc3)nc2N1 (centres undefined) | 60*
CCc1ccc(-c2cn3nc(-c4ccccc4)cnc3n2)cc1 | -45
Cc1nonc1NC(=O)CSc1nc(C2CCCCC2)nc2ccccc12 | -55
Cc1ccc(NC2=C(Cl)C(=O)c3ccccc3C2=O)cc1 | -53
COc1ccc(F)cc1CN1CCN(CC(=O)N2CCc3ccccc32)CC1 | -44
C[C@@H]1CN([C@H](C)CO)C(=O)c2cccc(NC(=O)c3ccc(-c4nccs4)cc3)c2O[C@@H]1CN(C)Cc1ccc(C(=O)Nc2ccccc2N)cc1 | -51
N#C[C@@H]1[C@@H](c2ccc(-c3ccccc3)cc2)[C@@H](CO)N1C(=O)Cc1ccncc1 | -63
Cc1ccc(S(=O)(=O)N2CCN(C(=O)N3CCOCC3)CC2)cc1C | -42
COC(=O)c1cccc(NC(=O)CSc2nnc(C)n2C)c1 | -47
C[C@@H]1CCCCO[C@@H](CN(C)C(=O)c2ccncc2)[C@@H](C)CN([C@H](C)CO)C(=O)c2cc(NC(=O)CCCCCC(=O)Nc3ccccc3N)ccc2O1 | -99
CCOc1cc(CNC2CCCC2)cc(Cl)c1OCc1ccc(F)cc1 | -78
CCOc1ccccc1CNC(=O)c1cc2oc3ccccc3c2n1C | 88*
CC(C)(C)C(=O)Nc1sc2c(c1-c1nc3ccccc3[nH]1)CCCC2 | 65*
